Reference: ChEMBL document CHEMBL2311431, “Synthesis and biological evaluation of some 5-arylidene-2-(1,3-thiazol-2-ylimino)-1,3-thiazolidin-4-ones as dual anti-inflammatory/antimicrobial agents” (Bioorg Med Chem, 2013)
Values after ≈ are worked out from the molar mass of the structure shown.

Assays:
[1] = Inhibition of soybean lipoxygenase assessed as inhibition of sodium linolate conversion to 13-hydroperoxylinoleic acid after 4 mins by spectrophotometry; set-up: species or system Glycine max; conditions: read-out: IC50
Staphylococcus aureus [2] = assay: Antibacterial activity against Staphylococcus aureus ATCC 6538 after 24 hr by microdilution test; format: functional; conditions: ATCC 6538, 24 h
How it was run: (§1)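 Broth microdilution in LB medium, about 1.0×10^4 cfu per well; compounds from 1 mg/ml stocks in 5% DMSO. Incubated 24 h. MIC is the lowest concentration with no visible growth under a binocular microscope. Run in duplicate, repeated three times.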

Pseudomonas aeruginosa [3] = assay: Bactericidal activity against Pseudomonas aeruginosa ATCC 27853 after 72 hrs by serial subcultivation method; format: functional; conditions: ATCC 27853, 72 h
Micrococcus flavus [4] = assay: Antibacterial activity against Micrococcus flavus ATCC 10240 after 24 hr by microdilution test; format: functional; conditions: ATCC 10240, 24 h; how it was run: as §1
Listeria monocytogenes [5] = assay: Antibacterial activity against Listeria monocytogenes NCTC 7973 after 24 hr by microdilution test; format: functional; conditions: NCTC 7973, 24 h; how it was run: as §1
Aspergillus niger [6] = assay: Fungicidal activity against Aspergillus niger ATCC 6275 after 72 hrs by serial subcultivation method; format: functional; conditions: ATCC 6275, 72 h
Aspergillus niger [7] = assay: Antifungal activity against Aspergillus niger ATCC 6275 after 72 hrs by serial dilution technique; format: functional; conditions: ATCC 6275, 72 h
How it was run: (§2)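 Serial dilution in malt broth; compounds from 1 mg/ml stocks in 5% DMSO; 72 h at 28 °C. MIC is the lowest concentration with no visible growth under a binocular microscope. Run in duplicate, repeated three times.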

Mus musculus [8] = assay: Acute toxicity in AKR mouse up to 0.5 mmol/kg, ip; format: organism-based; conditions: in vivo
Bacillus cereus [9] = assay: Bactericidal activity against Bacillus cereus clinical isolate after 72 hrs by serial subcultivation method; format: functional
[10] = target: T1, Prostaglandin G/H synthase 1 (Ovis aries) (UniProt P05979); assay: Inhibition of ovine COX1 assessed as inhibition of PGF2a production by enzyme immunoassay; set-up: concentration or dose not given beside the values; conditions: concentration not given here
T1 sequence (whole entry): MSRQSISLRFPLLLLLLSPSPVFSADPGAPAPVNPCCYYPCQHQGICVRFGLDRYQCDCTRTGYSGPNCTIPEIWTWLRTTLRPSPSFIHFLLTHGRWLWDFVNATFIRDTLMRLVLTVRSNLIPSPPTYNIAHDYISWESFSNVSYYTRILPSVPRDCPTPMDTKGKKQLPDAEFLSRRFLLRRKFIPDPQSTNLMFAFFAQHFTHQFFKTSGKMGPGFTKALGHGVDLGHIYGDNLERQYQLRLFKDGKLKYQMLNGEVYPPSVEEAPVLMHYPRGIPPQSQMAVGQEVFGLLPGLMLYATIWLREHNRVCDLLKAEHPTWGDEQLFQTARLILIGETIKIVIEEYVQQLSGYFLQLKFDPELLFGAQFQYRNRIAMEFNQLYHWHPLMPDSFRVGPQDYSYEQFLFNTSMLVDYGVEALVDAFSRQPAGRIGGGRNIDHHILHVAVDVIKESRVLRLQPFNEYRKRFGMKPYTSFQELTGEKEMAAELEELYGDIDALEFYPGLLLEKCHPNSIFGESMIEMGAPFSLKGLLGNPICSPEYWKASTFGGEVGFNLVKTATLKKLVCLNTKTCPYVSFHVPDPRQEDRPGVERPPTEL
How it was run: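 Ovine COX-1 from a commercial screening kit, tested with 0.1 µM arachidonic acid, which is below the saturating level. COX-derived PGH2 is reduced by SnCl2 to PGF2a, quantified by enzyme immunoassay with a broad prostaglandin antibody. At least triplicate.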

Aspergillus flavus [11] = assay: Antifungal activity against Aspergillus flavus ATCC 9643 after 72 hrs by serial dilution technique; format: functional; conditions: ATCC 9643, 72 h; how it was run: as §2
Aspergillus flavus [12] = assay: Fungicidal activity against Aspergillus flavus ATCC 9643 after 72 hrs by serial subcultivation method; format: functional; conditions: ATCC 9643, 72 h
Talaromyces funiculosus [13] = assay: Fungicidal activity against Penicillium funiculosum ATCC 36839 after 72 hrs by serial subcultivation method; format: functional; conditions: ATCC 36839, 72 h
Pseudomonas aeruginosa [14] = assay: Antibacterial activity against Pseudomonas aeruginosa ATCC 27853 after 24 hr by microdilution test; format: functional; conditions: ATCC 27853, 24 h; how it was run: as §1
Trichoderma viride [15] = assay: Antifungal activity against Trichoderma viride IAM 5061 after 72 hrs by serial dilution technique; format: functional; conditions: IAM 5061, 72 h; how it was run: as §2
Staphylococcus aureus [16] = assay: Bactericidal activity against Staphylococcus aureus ATCC 6538 after 72 hrs by serial subcultivation method; format: functional; conditions: ATCC 6538, 72 h
Micrococcus flavus [17] = assay: Bactericidal activity against Micrococcus flavus ATCC 10240 after 72 hrs by serial subcultivation method; format: functional; conditions: ATCC 10240, 72 h
Trichoderma viride [18] = assay: Fungicidal activity against Trichoderma viride IAM 5061 after 72 hrs by serial subcultivation method; format: functional; conditions: IAM 5061, 72 h
Mus musculus [19] = assay: Antiinflammatory activity in AKR mouse assessed as inhibition of carrageenan-induced paw edema at 0.01 mmol/kg, ip measured after 3.5 hrs of carrageenan-challenge; format: functional
How it was run: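 AKR mice of both sexes (pregnant females excluded), 6-10 per group, fasted during the experiment. Edema induced by intradermal 0.05 mL of 2% carrageenin into the right hind paw. Compound given at 0.01 mmol/kg ip, suspended in water with Tween-80, at the same time as carrageenin.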

Penicillium ochrochloron [20] = assay: Fungicidal activity against Penicillium ochrochloron ATCC 9112 after 72 hrs by serial subcultivation method; format: functional; conditions: ATCC 9112, 72 h
Penicillium ochrochloron [21] = assay: Antifungal activity against Penicillium ochrochloron ATCC 9112 after 72 hrs by serial dilution technique; format: functional; conditions: ATCC 9112, 72 h; how it was run: as §2
Bacillus cereus [22] = assay: Antibacterial activity against Bacillus cereus clinical isolate after 24 hr by microdilution test; format: functional; how it was run: as §1
Escherichia coli [23] = assay: Antibacterial activity against Escherichia coli ATCC 35210 after 24 hr by microdilution test; format: functional; conditions: ATCC 35210, 24 h; how it was run: as §1
Talaromyces funiculosus [24] = assay: Antifungal activity against Penicillium funiculosum ATCC 36839 after 72 hrs by serial dilution technique; format: functional; conditions: ATCC 36839, 72 h; how it was run: as §2
Listeria monocytogenes [25] = assay: Bactericidal activity against Listeria monocytogenes NCTC 7973 after 72 hrs by serial subcultivation method; format: functional; conditions: NCTC 7973, 72 h
Aspergillus fumigatus [26] = assay: Fungicidal activity against Aspergillus fumigatus after 72 hrs by serial subcultivation method; format: functional
Escherichia coli [27] = assay: Bactericidal activity against Escherichia coli ATCC 35210 after 72 hrs by serial subcultivation method; format: functional; conditions: ATCC 35210, 72 h
Aspergillus fumigatus [28] = assay: Antifungal activity against Aspergillus fumigatus after 72 hrs by serial dilution technique; format: functional; how it was run: as §2

SMILES | IC50 [1] | MIC (Staphylococcus aureus [2]) | MBC (Pseudomonas aeruginosa [3]) | MIC (Micrococcus flavus [4]) | MIC (Listeria monocytogenes [5]) | MFC (Aspergillus niger [6]) | MIC (Aspergillus niger [7]) | Activity (Mus musculus [8]) | MBC (Bacillus cereus [9]) | inhibition [10] | MIC (Aspergillus flavus [11]) | MFC (Aspergillus flavus [12]) | MFC (Talaromyces funiculosus [13]) | MIC (Pseudomonas aeruginosa [14]) | MIC (Trichoderma viride [15]) | MBC (Staphylococcus aureus [16]) | MBC (Micrococcus flavus [17]) | MFC (Trichoderma viride [18]) | inhibition in vivo at 10 µmol/kg (Mus musculus [19]) | MFC (Penicillium ochrochloron [20]) | also measured
O=C1N/C(=N\c2nc(-c3ccccc3)cs2)S/C1=C\c1cccc(Cl)c1 | 88 µM | 25.2 µM (≈ 10 µg/mL) | 50.4 µM (≈ 20.1 µg/mL) | 25.2 µM (≈ 10 µg/mL) | 25.2 µM (≈ 10 µg/mL) | 25.2 µM (≈ 10 µg/mL) | 19 µM (≈ 7.56 µg/mL) | Non-toxic | 25.2 µM (≈ 10 µg/mL) | 65% | 19 µM (≈ 7.56 µg/mL) | 25.2 µM (≈ 10 µg/mL) | 25.2 µM (≈ 10 µg/mL) | 25.2 µM (≈ 10 µg/mL) | 12.6 µM (≈ 5.01 µg/mL) | 50.4 µM (≈ 20.1 µg/mL) | 50.4 µM (≈ 20.1 µg/mL) | 25.2 µM (≈ 10 µg/mL) | 51% | 25.2 µM (≈ 10 µg/mL) | MIC (Penicillium ochrochloron [21]): 19 µM (≈ 7.56 µg/mL); MIC (Bacillus cereus [22]): 25.2 µM (≈ 10 µg/mL); MIC (Escherichia coli [23]): 25.2 µM (≈ 10 µg/mL); MIC (Talaromyces funiculosus [24]): 19 µM (≈ 7.56 µg/mL); MBC (Listeria monocytogenes [25]): 50.4 µM (≈ 20.1 µg/mL); MFC (Aspergillus fumigatus [26]): 25.2 µM (≈ 10 µg/mL); MBC (Escherichia coli [27]): 50.4 µM (≈ 20.1 µg/mL); MIC (Aspergillus fumigatus [28]): 19 µM (≈ 7.56 µg/mL)
O=C1N/C(=N\c2nccs2)S/C1=C\c1ccc(Br)cc1 | 66 µM | 13.7 µM (≈ 5.02 µg/mL) | 54.6 µM (≈ 20 µg/mL) | 27.3 µM (≈ 10 µg/mL) | 27.3 µM (≈ 10 µg/mL) | 27.3 µM (≈ 10 µg/mL) | 13.7 µM (≈ 5.02 µg/mL) | Non-toxic | 54.6 µM (≈ 20 µg/mL) | 67% | 13.7 µM (≈ 5.02 µg/mL) | 27.3 µM (≈ 10 µg/mL) | 27.3 µM (≈ 10 µg/mL) | 27.3 µM (≈ 10 µg/mL) | 13.7 µM (≈ 5.02 µg/mL) | 27.3 µM (≈ 10 µg/mL) | 54.6 µM (≈ 20 µg/mL) | 27.3 µM (≈ 10 µg/mL) | 42.2% | 27.3 µM (≈ 10 µg/mL) | MIC (Penicillium ochrochloron [21]): 13.7 µM (≈ 5.02 µg/mL); MIC (Bacillus cereus [22]): 20.5 µM (≈ 7.51 µg/mL); MIC (Escherichia coli [23]): 27.3 µM (≈ 10 µg/mL); MIC (Talaromyces funiculosus [24]): 20.5 µM (≈ 7.51 µg/mL); MBC (Listeria monocytogenes [25]): 54.6 µM (≈ 20 µg/mL); MFC (Aspergillus fumigatus [26]): 27.3 µM (≈ 10 µg/mL); MBC (Escherichia coli [27]): 54.6 µM (≈ 20 µg/mL); MIC (Aspergillus fumigatus [28]): 13.7 µM (≈ 5.02 µg/mL)
Cc1csc(/N=C2\NC(=O)/C(=C/c3ccccc3Cl)S2)n1 | 79 µM | 59.6 µM (≈ 20 µg/mL) | 119 µM (≈ 40 µg/mL) | 29.8 µM (≈ 10 µg/mL) | 119 µM (≈ 40 µg/mL) | 20.9 µM (≈ 7.02 µg/mL) | 14.9 µM (≈ 5 µg/mL) | Non-toxic | 119 µM (≈ 40 µg/mL) | 97% | 20.9 µM (≈ 7.02 µg/mL) | 20.9 µM (≈ 7.02 µg/mL) | 20.9 µM (≈ 7.02 µg/mL) | 59.6 µM (≈ 20 µg/mL) | 17.9 µM (≈ 6.01 µg/mL) | 119 µM (≈ 40 µg/mL) | 59.6 µM (≈ 20 µg/mL) | 20.9 µM (≈ 7.02 µg/mL) | 43% | 20.9 µM (≈ 7.02 µg/mL) | MIC (Penicillium ochrochloron [21]): 14.9 µM (≈ 5 µg/mL); MIC (Bacillus cereus [22]): 59.6 µM (≈ 20 µg/mL); MIC (Escherichia coli [23]): 119 µM (≈ 40 µg/mL); MIC (Talaromyces funiculosus [24]): 17.9 µM (≈ 6.01 µg/mL); MBC (Listeria monocytogenes [25]): 119 µM (≈ 40 µg/mL); MFC (Aspergillus fumigatus [26]): 20.9 µM (≈ 7.02 µg/mL); MBC (Escherichia coli [27]): 119 µM (≈ 40 µg/mL); MIC (Aspergillus fumigatus [28]): 17.9 µM (≈ 6.01 µg/mL)
